Results reported in ChEMBL document CHEMBL1153536, “5-lipoxygenase-activating protein inhibitors: development of 3-[3-tert-butylsulfanyl-1-[4-(6-methoxy-pyridin-3-yl)-benzyl]-5-(pyridin-2-ylmethoxy)-1H-indol-2-yl]-2,2-dimethyl-propionic acid (AM103)” (J Med Chem, 2009).
Active and inactive are the calls of the source. The calls are words filed in the database; no cut-off is given here.

Key:
[1] = target: T1, Arachidonate 5-lipoxygenase-activating protein (Homo sapiens, UniProt P20292); experiment: Displacement of [3H]3-[5-(pyrid-2-ylmethoxy)-3-tert-butylthio-1-benzyl-indol-2-yl]-2,2-dimethylpropionic acid from FLAP in human polymorphonuclear cell membrane
T1 sequence (P20292 whole entry): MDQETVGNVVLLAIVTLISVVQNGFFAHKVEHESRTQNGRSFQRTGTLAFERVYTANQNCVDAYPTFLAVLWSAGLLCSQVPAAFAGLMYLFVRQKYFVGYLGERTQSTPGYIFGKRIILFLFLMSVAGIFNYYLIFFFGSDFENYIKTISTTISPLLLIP

[2] = Inhibition of calcium ionophore A-23187-stimulated LTB4 production in human leukocytes by ELISA; format: functional, cell-based; settings: Leukocyte
Method in brief: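 Dextran-sedimented, hypotonically lysed human leukocytes at 1.25 × 10^5 cells/mL, preincubated 5 min at 37 °C with compound in DMSO. Stimulated 5 min at 37 °C with A23187 (5 μL of 0.5 mM into 250 μL). Supernatant LTB4 measured by ELISA at 1:4 dilution; IC50 by nonlinear regression of % inhibition vs log concentration.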

Blood = experiment: Inhibition of calcium ionophore A-23187-stimulated LTB4 production in human whole blood by ELISA; format: functional, tissue-based
Method in brief: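 Heparinized human whole blood preincubated 15 min at 37 °C with compound in DMSO. Stimulated 30 min at 37 °C with A23187 (2 μL of 1.5 mM into 150 μL). Plasma LTB4 measured by ELISA at 1:100 dilution; IC50 by nonlinear regression. A single value is one assay averaging two donors.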

Cytochrome P450 3A4 [3] = target: T2, Cytochrome P450 3A4 (Homo sapiens, UniProt P08684); experiment: Inhibition of CYP3A4; format: ADME
T2 sequence (P08684 whole entry): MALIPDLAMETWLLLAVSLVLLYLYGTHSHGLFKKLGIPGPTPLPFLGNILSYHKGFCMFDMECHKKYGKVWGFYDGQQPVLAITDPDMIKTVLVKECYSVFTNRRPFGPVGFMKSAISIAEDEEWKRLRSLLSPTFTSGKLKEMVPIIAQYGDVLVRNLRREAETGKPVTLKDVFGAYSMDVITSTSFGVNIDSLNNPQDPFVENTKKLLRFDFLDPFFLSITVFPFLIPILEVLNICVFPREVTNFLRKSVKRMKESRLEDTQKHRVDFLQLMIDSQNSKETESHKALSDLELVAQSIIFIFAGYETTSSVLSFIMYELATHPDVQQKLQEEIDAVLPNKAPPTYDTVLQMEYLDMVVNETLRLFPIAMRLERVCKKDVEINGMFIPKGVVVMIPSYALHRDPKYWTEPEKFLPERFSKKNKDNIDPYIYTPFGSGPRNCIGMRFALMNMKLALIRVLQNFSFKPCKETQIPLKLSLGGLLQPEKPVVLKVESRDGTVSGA

Cytochrome P450 2C9 = Cytochrome P450 2C9 (Homo sapiens, UniProt P11712); experiment: Inhibition of CYP2C9; format: ADME
Cytochrome P450 2C9, sequence (P11712 whole entry): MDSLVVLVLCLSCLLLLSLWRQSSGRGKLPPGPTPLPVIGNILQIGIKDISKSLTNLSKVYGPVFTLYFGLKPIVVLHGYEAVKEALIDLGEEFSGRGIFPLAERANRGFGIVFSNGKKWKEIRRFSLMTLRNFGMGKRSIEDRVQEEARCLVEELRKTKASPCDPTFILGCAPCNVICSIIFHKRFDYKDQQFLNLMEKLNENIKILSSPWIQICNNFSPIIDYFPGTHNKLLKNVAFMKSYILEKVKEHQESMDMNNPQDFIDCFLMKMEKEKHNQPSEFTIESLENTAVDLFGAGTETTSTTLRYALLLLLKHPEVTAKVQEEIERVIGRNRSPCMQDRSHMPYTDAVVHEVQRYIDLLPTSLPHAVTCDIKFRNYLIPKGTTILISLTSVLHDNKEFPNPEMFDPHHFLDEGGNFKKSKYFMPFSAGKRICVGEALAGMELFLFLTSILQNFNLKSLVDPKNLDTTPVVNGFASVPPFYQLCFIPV

Cytochrome P450 2D6 = Cytochrome P450 2D6 (Homo sapiens, UniProt P10635); experiment: Inhibition of CYP2D6; format: ADME
Cytochrome P450 2D6, sequence (P10635 whole entry): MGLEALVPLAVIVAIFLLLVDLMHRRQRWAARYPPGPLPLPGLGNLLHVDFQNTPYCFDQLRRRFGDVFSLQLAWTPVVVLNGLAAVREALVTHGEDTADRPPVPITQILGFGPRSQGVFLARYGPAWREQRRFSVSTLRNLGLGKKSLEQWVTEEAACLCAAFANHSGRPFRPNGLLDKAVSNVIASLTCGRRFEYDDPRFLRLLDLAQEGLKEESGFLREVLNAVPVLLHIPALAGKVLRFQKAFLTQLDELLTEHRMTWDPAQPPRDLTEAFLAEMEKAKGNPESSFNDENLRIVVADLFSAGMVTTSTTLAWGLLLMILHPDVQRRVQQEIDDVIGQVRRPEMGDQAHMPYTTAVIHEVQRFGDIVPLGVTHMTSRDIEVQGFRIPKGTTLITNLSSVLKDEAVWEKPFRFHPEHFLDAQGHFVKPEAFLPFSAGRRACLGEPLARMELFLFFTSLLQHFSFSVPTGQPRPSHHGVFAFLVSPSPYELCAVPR

Cytochrome P450 3A4 [4] = target: T2, Cytochrome P450 3A4; experiment: Inhibition of CYP3A4 assessed as inhibition rate
[5] = Clearance in Sprague-Dawley rat 10 mg/kg, po; format: ADME, organism-based; design: dose 10 mg/kg, route oral; settings: in vivo
Method in brief: (§1)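 Male rats fasted overnight, 2 or 3 per route. Dosing was 2 mg/kg i.v. as a jugular bolus in PEG400/ethanol/water (40/10/50) and 10 mg/kg p.o. by gavage in 0.5% methylcellulose. Jugular cannula blood was sampled up to 24 h (8-9 samples). Plasma was acetonitrile-precipitated with buspirone internal standard and quantified by LC-MS/MS, positive ESI MRM, calibration […], LLOQ 1-5 ng/mL.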

CYP3A4 = CYP3A4 (Homo sapiens, UniProt P08684); experiment: Inhibition of CYP3A4 at 10 uM; format: ADME
CYP3A4, sequence (P08684 whole entry): as the sequence (P08684 whole entry) above

Rattus norvegicus = experiment: Volume of distribution at steady state in Sprague-Dawley rat at 10 mg/kg, po; format: ADME, organism-based; design: dose 10 mg/kg, route oral; settings: in vivo; method in brief: as §1
[6] = Cmax in Sprague-Dawley rat after 10 mg/kg oral dose; format: ADME, organism-based; design: dose 10 mg/kg, route oral; settings: in vivo; method in brief: as §1
[7] = Bioavailability in Sprague-Dawley rat at 2 mg/kg, iv and 10 mg/kg, po; format: ADME, organism-based; settings: Sprague-Dawley, in vivo; method in brief: as §1
[8] = AUC in Sprague-Dawley rat at 10 mg/kg, po; format: ADME, organism-based; design: dose 10 mg/kg, route oral; settings: plasma; method in brief: as §1
[9] = Half life in Sprague-Dawley rat at 10 mg/kg, po; format: ADME, organism-based; design: dose 10 mg/kg, route oral; settings: in vivo; method in brief: as §1
[10] = target: Prostaglandin G/H synthase 1 (Homo sapiens, UniProt P23219); experiment: Inhibition of COX1 in human whole blood; format: tissue-based
Prostaglandin G/H synthase 1, sequence (P23219 whole entry): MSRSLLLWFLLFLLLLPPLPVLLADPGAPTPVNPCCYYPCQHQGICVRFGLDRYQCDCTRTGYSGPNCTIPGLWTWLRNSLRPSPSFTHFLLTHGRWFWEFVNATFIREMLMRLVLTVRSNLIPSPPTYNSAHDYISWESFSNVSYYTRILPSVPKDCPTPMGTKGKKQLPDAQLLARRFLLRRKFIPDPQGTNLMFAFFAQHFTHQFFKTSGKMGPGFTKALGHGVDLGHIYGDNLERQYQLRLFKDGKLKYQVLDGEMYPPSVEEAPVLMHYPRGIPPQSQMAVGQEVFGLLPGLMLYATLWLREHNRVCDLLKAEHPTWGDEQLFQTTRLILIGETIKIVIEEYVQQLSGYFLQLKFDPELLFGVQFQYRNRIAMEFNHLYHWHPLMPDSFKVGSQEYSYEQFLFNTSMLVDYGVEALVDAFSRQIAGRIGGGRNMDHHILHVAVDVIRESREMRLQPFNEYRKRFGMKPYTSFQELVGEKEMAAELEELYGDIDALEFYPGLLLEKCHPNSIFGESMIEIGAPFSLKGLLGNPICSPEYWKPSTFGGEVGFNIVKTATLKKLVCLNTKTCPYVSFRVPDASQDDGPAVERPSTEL

Mus musculus [11] = experiment: Antiasthamatic activity against ovalbumin-induced airway lung inflammation in BALB/c mouse bronchoalveolar lavage model assessed as inhibition of increase in eosinophile peroxidase level at 10 mg/kg, po every 6 hrs administered 2 hrs prior to ovalbumin-challenge after 24 hrs; format: functional
Method in brief: (§2)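 Female BALB/c mice (20-25 g) were sensitized i.p. with OVA 100 μg/alum on days 0 and 14, then given intranasal OVA 50 μg in saline on day 21 under isoflurane. Oral 0.5% methocel vehicle or drug 10 mg/kg started 2 h before challenge, then every 6 h (4 doses). BAL with 4 × 0.3 mL PBS at 24 h; CysLTs and IL-5 by EIA, EPO by peroxidase assay.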

[12] = Bioavailability in dog at 2 mg/kg, iv and 5 mg/kg, po; format: ADME, organism-based, Canis lupus familiaris; settings: in vivo
Mus musculus [13] = experiment: Antiasthamatic activity against ovalbumin-induced airway lung inflammation in BALB/c mouse bronchoalveolar lavage model assessed as inhibition of increase in IL5 level at 10 mg/kg, po every 6 hrs administered 2 hrs prior to ovalbumin-challenge after 24 hrs; format: functional, organism-based; design: dose 10 mg/kg; method in brief: as §2
[14] = Half life in Sprague-Dawley rat at 2 mg/kg, iv; format: ADME, organism-based; design: dose 2 mg/kg, route intravenous; settings: in vivo; method in brief: as §1
Cytochrome P450 1A2 = target: T3, Cytochrome P450 1A2 (Homo sapiens, UniProt P05177); experiment: Inhibition of CYP1A2; format: ADME
T3 sequence (P05177 whole entry): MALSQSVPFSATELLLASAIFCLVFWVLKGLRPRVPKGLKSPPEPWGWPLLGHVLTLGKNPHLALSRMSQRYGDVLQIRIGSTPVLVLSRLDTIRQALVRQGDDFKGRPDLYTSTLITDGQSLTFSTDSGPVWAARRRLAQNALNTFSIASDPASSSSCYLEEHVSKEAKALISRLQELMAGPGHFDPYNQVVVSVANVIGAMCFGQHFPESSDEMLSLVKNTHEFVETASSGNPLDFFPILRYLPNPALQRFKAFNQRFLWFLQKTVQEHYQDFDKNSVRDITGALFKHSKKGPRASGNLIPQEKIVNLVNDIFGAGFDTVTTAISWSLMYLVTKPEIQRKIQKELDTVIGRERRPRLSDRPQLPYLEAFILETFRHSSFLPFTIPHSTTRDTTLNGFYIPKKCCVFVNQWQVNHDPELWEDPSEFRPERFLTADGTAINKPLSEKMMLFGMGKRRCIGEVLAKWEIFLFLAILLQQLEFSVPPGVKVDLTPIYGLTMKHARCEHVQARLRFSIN

[15] = Volume of distribution at steady state in Sprague-Dawley rat at 2 mg/kg, iv and 10 mg/kg, po; format: ADME, organism-based; settings: in vivo, read-out: Vdss; method in brief: as §1
[16] = Plasma concentration in BALB/c mouse at 10 mg/kg, po after 6 hrs; format: ADME, organism-based; design: dose 10 mg/kg, route oral
Method in brief: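 Female BALB/c mice, separate cohort (n = 6). Single oral dose 10 mg/kg; plasma drug level measured 6 h post-dose.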

[17] = Half life in dog at 2 mg/kg, iv; format: ADME, organism-based, Canis lupus familiaris; design: dose 2 mg/kg, route intravenous; settings: in vivo
[18] = Volume of distribution in dog at 2 mg/kg, iv and 5 mg/kg, po; format: ADME, organism-based, Canis lupus familiaris; settings: in vivo
Mus musculus [19] = experiment: Antiasthamatic activity against ovalbumin-induced airway lung inflammation in BALB/c mouse bronchoalveolar lavage model assessed as inhibition of increase om cysteinyl leukotrienes level at 10 mg/kg, po every 6 hrs administered 2 hrs prior to ovalbumin-challenge after 24 hrs; format: functional; method in brief: as §2
Cytochrome P450 2C19 = Cytochrome P450 2C19 (Homo sapiens, UniProt P33261); experiment: Inhibition of CYP2C19; format: ADME
Cytochrome P450 2C19, sequence (P33261 whole entry): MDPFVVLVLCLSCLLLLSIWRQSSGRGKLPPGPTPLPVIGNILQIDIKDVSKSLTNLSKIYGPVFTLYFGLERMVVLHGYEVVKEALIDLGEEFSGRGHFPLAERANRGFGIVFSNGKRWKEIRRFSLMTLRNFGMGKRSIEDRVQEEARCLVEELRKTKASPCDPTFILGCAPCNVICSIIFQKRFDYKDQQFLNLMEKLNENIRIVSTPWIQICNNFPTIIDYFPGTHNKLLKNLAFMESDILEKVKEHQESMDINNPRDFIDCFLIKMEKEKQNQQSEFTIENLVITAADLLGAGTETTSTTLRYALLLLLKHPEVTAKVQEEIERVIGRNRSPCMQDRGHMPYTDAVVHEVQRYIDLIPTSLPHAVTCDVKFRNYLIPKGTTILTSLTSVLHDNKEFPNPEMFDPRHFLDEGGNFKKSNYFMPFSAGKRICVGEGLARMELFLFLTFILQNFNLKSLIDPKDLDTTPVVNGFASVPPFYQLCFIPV

[20] = Clearance in Sprague-Dawley rat at 2 mg/kg, iv and 10 mg/kg, po; format: ADME, organism-based; settings: in vivo; method in brief: as §1

| SMILES | IC50 [1] [nM] | IC50 [2] [nM] | IC50 (Blood) [nM] | IC50 (Cytochrome P450 2C9) [nM] | IC50 (Cytochrome P450 2D6) [nM] | TDI (Cytochrome P450 3A4 [4]) [min⁻¹] | also measured |
| --- | --- | --- | --- | --- | --- | --- | --- |
| CC(C)(C)Sc1c(CC(C)(C)C(=O)O)n(Cc2ccc(-c3ncccn3)cc2)c2ccc(OCc3ccccn3)cc12 | 6.9 | 6.4 | 1210 | > 10000 | > 10000 | – | IC50 (Cytochrome P450 3A4 [3]): > 10000 nM |
| CC(C)(C)Sc1c(CC(C)(C)C(=O)O)n(Cc2ccc(Cl)cc2)c2ccc(OCc3ccccn3)cc12 | 1.7 | 0.8 | 512 | 1000 | > 30000 | – | IC50 (Cytochrome P450 3A4 [3]): 11500 nM |
| COc1ccc(-c2cccc(Cn3c(CC(C)(C)C(=O)O)c(SC(C)(C)C)c4cc(OCc5ccccn5)ccc43)c2)cn1 | 5.5 | 1.2 | 934 | – | – | – | IC50 [10]: 420 nM |
| CC(C)(Cc1c(C(=O)C2CCC2)c2cc(OCc3ccccn3)ccc2n1Cc1ccc(-c2nccs2)cc1)C(=O)O | 444 | 130 | 33500 | – | – | – | – |
| COc1ccc(-c2ccc(Cn3c(CC(C)(C)C(=O)O)c(S(=O)(=O)C(C)(C)C)c4cc(OCc5ccccn5)ccc43)cc2)cn1 | 205 | 59 | 3420 | – | – | – | – |
| CC(C)(C)Sc1c(CC(C)(C)C(=O)O)n(Cc2ccc(Cl)cc2)c2ccc(OCc3ccc4ccccc4n3)cc12 [QUIFLAPON] | – | 0.5 | 540 | 500 | 11000 | 0.009 | – |
| COc1ccc(-c2ccc(Cn3c(CC(C)(C)C(=O)O)c([S+]([O-])C(C)(C)C)c4cc(OCc5ccccn5)ccc43)cc2)cn1 (stereo not given) | 793 | 2000 | – | – | – | – | – |

More lines, in order of falling IC50 [1], values ahead:

| IC50 [1] [nM] | IC50 [2] [nM] | IC50 (Blood) [nM] | IC50 (Cytochrome P450 2C9) [nM] | IC50 (Cytochrome P450 2D6) [nM] | TDI (Cytochrome P450 3A4 [4]) [min⁻¹] | SMILES | also measured |
| --- | --- | --- | --- | --- | --- | --- | --- |
| 28 | 12 | 1650 | – | – | – | CC(C)(C)Sc1c(CC(C)(C)C(=O)O)n(Cc2ccc(-c3cnccn3)cc2)c2ccc(OCc3ccccn3)cc12 | – |
| 7.3 | – | – | – | – | 0.006 | Cc1csc(-c2ccc(Cn3c(CC(C)(C)C(=O)O)c(SC(C)(C)C)c4cc(OCc5ccccn5)ccc43)cc2)n1 | – |
| 6.8 | 4.1 | 277 | > 10000 | > 10000 | – | COc1ccc(-c2ccc(Cn3c(CC(C)(C)C(=O)O)c(SC(C)(C)C)c4cc(OCc5ccccn5)ccc43)cc2)nc1 | CL/F [5]: 2.8 mL/min/kg; inhibition at 10 µM (CYP3A4): 61%; Vdss (Rattus norvegicus): 0.51 L/kg; Cmax [6]: 21800 ng/mL; bioavailability [7]: 100%; AUC [8]: 61600 ng·h/mL; half-life [9]: 1.9 h |
| 4.2 | 0.5 | 349 | > 50000 | > 30000 | 0.015 | COc1ccc(-c2ccc(Cn3c(CC(C)(C)C(=O)O)c(SC(C)(C)C)c4cc(OCc5ccccn5)ccc43)cc2)cn1 | IC50 (Cytochrome P450 3A4 [3]): > 50000 nM; inhibition in vivo at 10 mg/kg (Mus musculus [11]): 60%; bioavailability [12]: 64%; Activity (Mus musculus [13]): Active; Cmax [6]: 9000 ng/mL; half-life [14]: 2.2 h; IC50 (Cytochrome P450 1A2): > 50000 nM; bioavailability [7]: 100%; Vd [15]: 0.3 L/kg; concentration at 6 h [16]: 406 nM; half-life [17]: 5.2 h; Vd [18]: 0.41 L/kg; inhibition in vivo at 10 mg/kg (Mus musculus [19]): 60%; IC50 (Cytochrome P450 2C19): > 50000 nM; AUC [8]: 26000 ng·h/mL; clearance [20]: 5.4 mL/min/kg |
| 3.3 | – | – | – | – | 0.018 | COc1nc(-c2ccc(Cn3c(CC(C)(C)C(=O)O)c(SC(C)(C)C)c4cc(OCc5ccccn5)ccc43)cc2)cs1 | – |
